Test [1] concerns Paracentrotus lividus. The test is described as follows: Antimitotic activity against sea urchin embryo model assessed as cleavage arrest of fertilized egg compound treated at 8 to 20 mins post-fertilization and 45 to 55 mins prior to first mitotic cycle completion measured 2.5 to 5.5 hrs post-fertilization. In kind it is functional. Summed up:
(§1)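 Fertilized eggs are exposed 8–20 min after fertilization to 2-fold decreasing concentrations. Stocks are 10 mM in DMSO, then diluted 10-fold in 95% EtOH; final DMSO is at most 0.05% and EtOH at most 1%. Embryos are kept as a monolayer, up to 2000 embryos/mL, in filtered seawater at room temperature. The value is the threshold concentration giving cleavage alteration, embryo death before hatching or full mitotic arrest. Duplicates were run.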

Test [2] can be described thus: Growth inhibition of human NCI60 cells at 10 uM after 48 hrs by SRB assay. In kind it is functional. Conditions: NCI60, 48 h, values are per cent of control. A general note: Sulforhodamine B stains cellular protein and so reports cell mass.
In test [3] the test system is Paracentrotus lividus. Description: Antimitotic activity against sea urchin embryo model assessed as cleavage alteration of fertilized egg compound treated at 8 to 20 mins post-fertilization and 45 to 55 mins prior to first mitotic cycle completion measured 2.5 to 5.5 hrs post-fertilization. In kind it is functional. The method, boiled down:
as §1

For test [4], the system named is Paracentrotus lividus. Description: Antimitotic activity against sea urchin embryo free-swimming blastula model assessed as embryo spinning compound treated at 8 to 10 hrs post-fertilization measured after 0.25 to 20 hrs. In kind it is functional, Blastula stage.

In the case of `COc1ccc(-n2nnc(N)c2-c2cc(OC)c(OC)c(OC)c2)cc1`, the EC is above 4 µM in test [1], 4 µM in test [3] and above 4 µM in test [4]. The growth, % of control at 10 µM in test [2] turned out to be 90.1%.

On to `COc1ccc(-c2c(C#N)nnn2-c2ccc(OC)cc2)cc1`, for which the results for the EC in test [1], in test [3] and in test [4] were above 4 µM, 4 µM and above 4 µM, respectively. The growth, % of control at 10 µM in test [2] was determined as 96.7%.

In the case of `COc1ccc(-n2nnc(C(=O)O)c2-c2cc(OC)c(OC)c(OC)c2)cc1`, the EC in test [1], in test [3] and in test [4] was above 4 µM in each case. In test [2], this compound had a growth, % of control at 10 µM of 104%.

Regarding `COc1cc(-c2c(C#N)nnn2-c2cccc(Cl)c2)cc(OC)c1OC`, the figures for the EC in test [1], in test [3] and in test [4] were 2 µM, 0.5 µM and above 5 µM, respectively. Also, the growth, % of control at 10 µM in test [2] was determined as 92.6%.

`COc1ccc(-c2c(C(=O)O)nnn2-c2cc(OC)c(OC)c(OC)c2)cc1`: the EC in test [1], in test [3] and in test [4] was above 4 µM each time. In test [2], this compound showed a growth, % of control at 10 µM of 99.4%.

Regarding `COc1ccc(-n2nnc(C#N)c2-c2cc(OC)c(OC)c(OC)c2)cc1`, the EC in test [1] is above 4 µM; in test [3], 1 µM; in test [4] it was above 4 µM.

In the case of `COc1ccc(-c2c(C(N)=O)nnn2-c2cc(OC)c(OC)c(OC)c2)cc1`, the EC in test [1], in test [3] and in test [4] was above 4 µM each time. Besides, the growth, % of control at 10 µM in test [2] amounted to 101%.

Consider `COc1ccc(-c2cnnn2-c2cc(OC)c3c(c2OC)OCO3)cc1`, for which the EC in test [1] was above 4 µM; in test [3], 1 µM; in test [4] it was above 4 µM.

`COc1ccc(/C=C\c2cc(OC)c3c(c2)OCO3)cc1O` [Combretastatin A-2]: the figures for the EC in test [1], in test [3] and in test [4] were 0.01 µM, 0.002 µM and 0.05 µM, respectively.

As for `O=C(O)c1nnn(-c2cccc(Cl)c2)c1-c1ccccc1`, the EC in test [1], in test [3] and in test [4] was above 4 µM in each case.

Regarding `COc1cc(-c2c(C#N)nnn2-c2cc(OC)c(OC)c(OC)c2)cc(OC)c1OC`, the EC in test [1], in test [3] and in test [4] was above 4 µM in each case. This compound came in with a growth, % of control at 10 µM in test [2] of 98.8%.

Consider `CCOC(=O)c1nnn(-c2cccc(Cl)c2)c1-c1ccccc1`, for which the EC in test [1], in test [3] and in test [4] was above 4 µM in each case.

In the case of `COc1ccc(-c2c(C#N)nnn2-c2cc(OC)c(OC)c(OC)c2)cc1`, the EC in test [1], in test [3] and in test [4] was above 4 µM each time.

As to `Clc1cccc(-n2nncc2-c2ccccc2)c1`, the EC in test [1], in test [3] and in test [4] was above 4 µM in each case.

As for `Nc1nnn(-c2cccc(Cl)c2)c1-c1ccccc1`, the EC in test [1], in test [3] and in test [4] was above 4 µM each time.

On to `COC(=O)c1nnn(-c2cc(OC)c(OC)c(OC)c2)c1-c1ccc(OC)cc1`, for which the EC in test [1], in test [3] and in test [4] was above 4 µM each time.

Take `COc1cc(-c2c(C(N)=O)nnn2-c2cc(OC)c(OC)c(OC)c2)cc(OC)c1OC`: the EC in test [1], in test [3] and in test [4] was above 4 µM in each case. In test [2], this compound showed a growth, % of control at 10 µM of 102%.

In the case of `COc1ccc(-c2c(N)nnn2-c2cc(OC)c(OC)c(OC)c2)cc1`, the EC in test [1] was above 4 µM; in test [3], 0.1 µM; in test [4], above 5 µM.

As to `COc1ccc(-n2nnc(C#N)c2-c2cccc(OC)c2)cc1`, the EC in test [1] stood at 1 µM; in test [3] it was 0.2 µM; in test [4] it was 5 µM.

In the case of `COc1cccc(-c2c(C#N)nnn2-c2cccc(Cl)c2)c1`, the EC in test [1], in test [3] and in test [4] was above 4 µM in each case. The same compound registered a growth, % of control at 10 µM in test [2] of 92%.

Source of the values: ChEMBL document CHEMBL3102739, “Synthesis and antiproliferative activity of conformationally restricted 1,2,3-triazole analogues of combretastatins in the sea urchin embryo model and against human cancer cell lines” (Bioorg Med Chem, 2014).
